What was measured:
[1] = Metabolic stability in human liver microsomes assessed as parent compound remaining at 1 uM after 15 mins in presence of NADPH by HPLC-MS/MS analysis; type: ADME, microsome; settings: read-out: Stability
How it was run: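 The compound was incubated at 1 µM with human liver microsomes for 15 min, and the percentage of parent compound remaining was measured.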

[2] = Metabolic stability in human plasma assessed as parent compound remaining at 1 uM after 1 hr by HPLC-MS/MS analysis; type: ADME, cell-free; settings: read-out: Stability
How it was run: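 The compound was incubated in human plasma for 1 h, and stability was expressed as the percentage of parent compound remaining.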

remaining at […], 1 µM [1]: 40%
remaining at 1 h, 1 µM [2]: 85%
SMILES: Clc1ccc(SCc2n[nH]c(-c3ccc(Cl)cc3)n2)cc1
